Experiments:
Rattus norvegicus [1] = assay: Antiinflammatory activity in albino rat assessed as inhibition of carrageenan-induced paw edema at 0.029 mmol/kg, po after 4 hrs relative to indomethacin; assay type: functional
Outline: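 Rat carrageenan paw edema: oral 0.029 mmol/kg in saline/Tween 80, 1 h before subplantar 0.1 ml 1% carrageenan into the right hind paw; six rats per group. Potency is % inhibition of the test compound divided by % inhibition of indomethacin at 4 h.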

Mus musculus [2] = assay: Analgesic activity in albino mouse assessed as decrease in acetic acid-induced writhing at 11.55 mg/kg, po administered 1 hr prior to acetic acid challenge relative to control; assay type: functional
Outline: (§1)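 Albino mice of either sex, 18–22 g, six per group. Test agents suspended in saline with a few drops of Tween 80 and given by oral stomach tube; controls handled identically without drug. After 1 h, 0.3 ml of 1% acetic acid ip. Writhing contractions counted for 30 min, starting 5 min after injection. % protection versus control mean; mean ± SEM; one-way ANOVA with post hoc test.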

Rattus norvegicus [3] = assay: Antiinflammatory activity in albino rat assessed as inhibition of carrageenan-induced paw edema at 0.029 mmol/kg, po after 4 hrs relative to control; assay type: functional
Outline: (§2)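 Adult albino rats of either sex, 120–150 g, six per group. Compounds at 0.029 mmol/kg suspended in saline with a few drops of Tween 80 and given by oral stomach tube. After 1 h, 0.1 ml of freshly prepared 1% carrageenan in saline injected subplantar into the right hind paw. Paw thickness measured at 1–4 h; % edema inhibition versus control; mean ± SEM; ANOVA.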

Rattus norvegicus [4] = assay: Antiinflammatory activity in albino rat assessed as inhibition of carrageenan-induced paw edema at 0.029 mmol/kg, po after 2 hrs relative to control; assay type: functional; outline: as §2
Rattus norvegicus [5] = assay: Antiinflammatory activity in albino rat assessed as inhibition of carrageenan-induced paw edema at 0.029 mmol/kg, po after 3 hrs relative to control; assay type: functional; outline: as §2
Rattus norvegicus [6] = assay: Gastrointestinal toxicity in albino rat assessed as ulcerogenic index at 0.029 mmol/kg, po after 5 hrs; assay type: organism-based; settings: in vivo
Outline: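 Adult albino rats of either sex (120–150 g), 6 per group, got the test compounds orally by stomach tube as a suspension in saline with a few drops of tween 80. They were the same rats used in the carrageenan paw-edema test. Stomachs were then opened along the great curvature and examined for lesions or bleeding. Ulceration was recorded as the number of rats with ulcers out of 6.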

Rattus norvegicus [7] = assay: Antiinflammatory activity in albino rat assessed as inhibition of carrageenan-induced paw edema at 0.029 mmol/kg, po after 1 hr relative to control; assay type: functional; outline: as §2
Mus musculus [8] = assay: Analgesic activity in albino mouse assessed as decrease in acetic acid-induced writhing at 12.87 mg/kg, po administered 1 hr prior to acetic acid challenge relative to control; assay type: functional; outline: as §1
Mus musculus [9] = assay: Analgesic activity in albino mouse assessed as decrease in acetic acid-induced writhing at 11.96 mg/kg, po administered 1 hr prior to acetic acid challenge relative to control; assay type: functional; outline: as §1
Mus musculus [10] = assay: Analgesic activity in albino mouse assessed as decrease in acetic acid-induced writhing at 4 mg/kg, po administered 1 hr prior to acetic acid challenge; assay type: functional; outline: as §1
Mus musculus [11] = assay: Analgesic activity in albino mouse assessed as decrease in acetic acid-induced writhing at 0.8 mg/kg, po administered 1 hr prior to acetic acid challenge; assay type: functional; outline: as §1
Mus musculus [12] = assay: Analgesic activity in albino mouse assessed as decrease in acetic acid-induced writhing at 0.4 mg/kg, po administered 1 hr prior to acetic acid challenge; assay type: functional; outline: as §1
Mus musculus [13] = assay: Analgesic activity in po dosed albino mouse assessed as decrease in acetic acid-induced writhing administered 1 hr prior to acetic acid challenge; assay type: functional, organism-based; outline: as §1
Mus musculus [14] = assay: Analgesic activity in albino mouse assessed as decrease in acetic acid-induced writhing at 1 mg/kg, po administered 1 hr prior to acetic acid challenge; assay type: functional; outline: as §1
Mus musculus [15] = assay: Analgesic activity in albino mouse assessed as decrease in acetic acid-induced writhing at 2 mg/kg, po administered 1 hr prior to acetic acid challenge; assay type: functional; outline: as §1
Mus musculus [16] = assay: Analgesic activity in albino mouse assessed as decrease in acetic acid-induced writhing at 8 mg/kg, po administered 1 hr prior to acetic acid challenge; assay type: functional; outline: as §1
Mus musculus [17] = assay: Analgesic activity in albino mouse assessed as decrease in acetic acid-induced writhing at 13.81 mg/kg, po administered 1 hr prior to acetic acid challenge relative to control; assay type: functional; outline: as §1
Mus musculus [18] = assay: Analgesic activity in albino mouse assessed as decrease in acetic acid-induced writhing at 13.84 mg/kg, po administered 1 hr prior to acetic acid challenge relative to control; assay type: functional; outline: as §1
Mus musculus [19] = assay: Analgesic activity in albino mouse assessed as decrease in acetic acid-induced writhing at 10 mg/kg, po administered 1 hr prior to acetic acid challenge relative to control; assay type: functional; outline: as §1

| SMILES | relative potency at 29 µmol/kg (Rattus norvegicus [1]) | inhibition in vivo at 11.55 mg/kg (Mus musculus [2]) | inhibition in vivo at 29 µmol/kg (Rattus norvegicus [3]) | inhibition in vivo at 29 µmol/kg (Rattus norvegicus [4]) | inhibition in vivo at 29 µmol/kg (Rattus norvegicus [5]) | UI (Rattus norvegicus [6]) | inhibition in vivo at 29 µmol/kg (Rattus norvegicus [7]) | inhibition in vivo at 12.87 mg/kg (Mus musculus [8]) | inhibition in vivo at 11.96 mg/kg (Mus musculus [9]) | inhibition in vivo at 4 mg/kg (Mus musculus [10]) | inhibition in vivo at 0.8 mg/kg (Mus musculus [11]) | inhibition in vivo at 0.4 mg/kg (Mus musculus [12]) | IC50 (Mus musculus [13]) | inhibition in vivo at 1 mg/kg (Mus musculus [14]) | inhibition in vivo at 2 mg/kg (Mus musculus [15]) | inhibition in vivo at 8 mg/kg (Mus musculus [16]) | inhibition in vivo at 13.81 mg/kg (Mus musculus [17]) | inhibition in vivo at 13.84 mg/kg (Mus musculus [18]) | inhibition in vivo at 10 mg/kg (Mus musculus [19]) |
| --- | --- | --- | --- | --- | --- | --- | --- | --- | --- | --- | --- | --- | --- | --- | --- | --- | --- | --- | --- |
| O=C1N(c2ccccc2)c2nc(-c3ccccc3)n3c(=O)[nH]nc3c2C2CCCN12 (centres undefined) | 0.56 | 75.9% | 15.5% | 12.4% | 17.3% | Non-toxic | 10.1% |  |  |  |  |  |  |  |  |  |  |  |  |
| CCOC(=O)NNc1nc(-c2ccccc2)nc2c1C1CCCN1C(=O)N2c1ccccc1 (centres undefined) | 0.59 |  | 16.1% | 17.4% | 18% |  | 19.1% | 91.8% |  |  |  |  |  |  |  |  |  |  |  |
| O=C1CN2C(=NN1)C1=C(N=C2c2ccccc2)N(c2ccccc2)C(=O)N2CCCC12 (centres undefined) | 0.77 |  | 21.1% | 7.44% | 15.8% | Non-toxic | 2.23% |  | 91.8% | 86.1% | 63.3% | 43.1% | 0.446 mg/kg | 76.6% | 82.4% | 88.8% |  |  |  |
| O=C(NNc1nc(-c2ccccc2)nc2c1C1CCCN1C(=O)N2c1ccccc1)c1ccccc1 (centres undefined) | 0.93 |  | 25.5% | 28.9% | 27.4% |  | 35.9% |  |  |  |  |  |  |  |  |  | 71.8% |  |  |
| O=C(NNc1nc(-c2ccccc2)nc2c1C1CCCN1C(=O)N2c1ccccc1)c1cccnc1 (centres undefined) | 0.2 |  | 5.59% | 11.6% | 8.63% |  | 32.6% |  |  |  |  |  |  |  |  |  |  | 77.9% |  |
| COc1ccc2c(c1)c(CC(=O)O)c(C)n2C(=O)c1ccc(Cl)cc1 [INDOMETHACIN] |  |  | 27.3% | 35.5% | 30.9% |  | 47.2% |  |  |  |  |  |  |  |  |  |  |  | 71.6% |

From ChEMBL document CHEMBL1155292, “Synthesis, analgesic and anti-inflammatory activities evaluation of some bi-, tri- and tetracyclic condensed pyrimidines” (Eur J Med Chem, 2009)
